The results in this text go back to ChEMBL document CHEMBL1147868, “Synthesis of novel triazole derivatives as inhibitors of cytochrome P450 14alpha-demethylase (CYP51)” (2007).

Holding throughout (type): functional
One assay deals with Candida parapsilosis. The assay is described as follows: Antifungal activity against Candida parapsilosis ATCC 0306392 after 7 days by micro-broth dilution method. To be noted: Lodderomyces parapsilosis, ATCC 0306392, 168 h. In outline:
(§1)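 Micro-broth dilution followed NCCLS methods, using an ATCC standard quality-control strain for C. parapsilosis and a clinical isolate for C. tropicalis. Compounds were dissolved in DMSO, serially diluted in growth medium and incubated at 35 C. MIC80 was the first well with about 80% growth reduction compared with the drug-free well.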
For orientation: Dilution methods test growth across graded concentrations, often in twofold steps.

The next assay relates to Candida tropicalis. The assay is described as follows: Antifungal activity against Candida tropicalis after 7 days by micro-broth dilution method. To be noted: 168 h. Summed up: as §1
The next assay concerns Fonsecaea compacta. The assay can be described thus: Antifungal activity against Fonsecaea compacta after 7 days by micro-broth dilution method. To be noted: 168 h. In outline:
(§2)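 Clinical isolates supplied by a hospital were tested by NCCLS broth microdilution. Compounds were dissolved in DMSO, serially diluted in growth medium, inoculated and incubated at 35 C. Growth was read at 7 days for filamentous fungi. MIC80 was taken as the first well with about 80% less growth than the drug-free well.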

A further assay relates to Trichophyton rubrum. The assay is described as follows: Antifungal activity against Trichophyton rubrum after 7 days by microbroth dilution method. To be noted: 168 h. Summed up: as §2
In a further assay the test system is Candida albicans. The assay can be described thus: Antifungal activity against Candida albicans ATCC Y0109 after 24 hrs by micro-broth dilution method. In outline:
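An ATCC standard quality-control strain was included in each run of an NCCLS micro-broth dilution assay. Compounds were dissolved in DMSO, serially diluted in growth medium and incubated at 35 C. Reading was at 24 h, and MIC80 was the first well showing roughly 80% growth reduction versus the drug-free control.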

The next assay relates to Microsporum. The assay is described as follows: Antifungal activity against Microsporum gypseum after 7 days by micro-broth dilution method. Particulars: 168 h. In outline:
as §2

Another assay relates to Aspergillus fumigatus. The assay can be described thus: Antifungal activity against Aspergillus fumigatus after 7 days by micro-broth dilution method. To be noted: 168 h. In outline:
as §2

The test system of the next assay is Cryptococcus neoformans. The assay can be described thus: Antifungal activity against Cryptococcus neoformans ATCC BLS108 after 72 hrs by micro-broth dilution method. In outline:
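This ATCC standard quality-control strain was tested in every assay by NCCLS microdilution. Test agents were dissolved in DMSO and serially diluted in growth medium. Cultures were incubated at 35 C and read at 72 h. MIC80 was the first well with approximately 80% reduced growth relative to the drug-free well.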

In brackets after ≈: the same amount, converted by molar mass. A value given as a limit tells only on which side of the number the result lay.

The term MIC80 denotes an inhibitory concentration at the 80% level, which refers to growth in some studies and to a panel of isolates in others. A high value points to lower susceptibility.

Take `COc1cccc(C(=O)Nc2ccc(N3CCN(CC(O)(Cn4cncn4)c4ccc(F)cc4F)CC3)c(F)c2)c1` (stereo not drawn): the MIC80 against Candida parapsilosis came out at 0.0152 µg/mL (≈ 0.0268 µM); against Candida tropicalis, 0.0152 µg/mL (≈ 0.0268 µM); in the assay with Fonsecaea compacta it was 0.25 µg/mL (≈ 0.441 µM); with Trichophyton rubrum, 0.0152 µg/mL (≈ 0.0268 µM); in the assay with Candida albicans it was 0.0625 µg/mL (≈ 0.11 µM); against Microsporum, 0.25 µg/mL (≈ 0.441 µM). In addition, the MIC80 against Aspergillus fumigatus is 1 µg/mL (≈ 1.76 µM); against Cryptococcus neoformans it was 0.0152 µg/mL (≈ 0.0268 µM).
Turning to `COc1cc(C(=O)Nc2ccc(N3CCN(CC(O)(Cn4cncn4)c4ccc(F)cc4F)CC3)c(F)c2)cc(OC)c1OC` (stereo not drawn), the MIC80 in the assay on Candida parapsilosis was 0.0625 µg/mL (≈ 0.0997 µM); against Candida tropicalis it was 0.0625 µg/mL (≈ 0.0997 µM); against Fonsecaea compacta, 4 µg/mL (≈ 6.38 µM); against Trichophyton rubrum it was greater than 64 µg/mL; with Candida albicans it was 0.25 µg/mL (≈ 0.399 µM); with Microsporum it was 1 µg/mL (≈ 1.6 µM). Besides, the results for the MIC80 in the assay with Aspergillus fumigatus and in the assay on Cryptococcus neoformans were 4 µg/mL (≈ 6.38 µM) and 1 µg/mL (≈ 1.6 µM), respectively.
In the case of `COc1ccccc1C(=O)Nc1ccc(N2CCN(CC(O)(Cn3cncn3)c3ccc(F)cc3F)CC2)c(F)c1` (stereo not drawn), the MIC80 was determined as 0.25 µg/mL (≈ 0.441 µM) with Candida parapsilosis; 0.0152 µg/mL (≈ 0.0268 µM) in the assay with Candida tropicalis; 0.25 µg/mL (≈ 0.441 µM) against Fonsecaea compacta; 0.0625 µg/mL (≈ 0.11 µM) in the assay on Trichophyton rubrum; 0.0625 µg/mL (≈ 0.11 µM) with Candida albicans; 0.0625 µg/mL (≈ 0.11 µM) with Microsporum. In addition, the results for the MIC80 against Aspergillus fumigatus and in the assay with Cryptococcus neoformans were 1 µg/mL (≈ 1.76 µM) and 0.0625 µg/mL (≈ 0.11 µM), respectively.
As for `Cc1ccc(C(=O)Nc2ccc(N3CCN(CC(O)(Cn4cncn4)c4ccc(F)cc4F)CC3)c(F)c2)cc1C` (stereo not drawn), the MIC80 against Candida parapsilosis came out at 0.0152 µg/mL (≈ 0.0269 µM); in the assay on Candida tropicalis, 0.0625 µg/mL (≈ 0.111 µM); in the assay on Fonsecaea compacta it was 0.25 µg/mL (≈ 0.443 µM); in the assay with Trichophyton rubrum, 0.0625 µg/mL (≈ 0.111 µM); against Candida albicans it was 0.25 µg/mL (≈ 0.443 µM); against Microsporum, 0.0152 µg/mL (≈ 0.0269 µM). In addition, the MIC80 in the assay on Aspergillus fumigatus is 1 µg/mL (≈ 1.77 µM); against Cryptococcus neoformans it was 0.25 µg/mL (≈ 0.443 µM).
In the case of `O=C(Nc1ccc(N2CCN(CC(O)(Cn3cncn3)c3ccc(F)cc3F)CC2)c(F)c1)c1cccc(C(F)(F)F)c1` (stereo not drawn), the MIC80 against Candida parapsilosis was determined as 0.0152 µg/mL (≈ 0.0251 µM); in the assay on Candida tropicalis it was 0.25 µg/mL (≈ 0.414 µM); against Fonsecaea compacta, 0.25 µg/mL (≈ 0.414 µM); against Trichophyton rubrum, 0.0625 µg/mL (≈ 0.103 µM); in the assay on Candida albicans it was 0.25 µg/mL (≈ 0.414 µM); against Microsporum, 0.0625 µg/mL (≈ 0.103 µM). Besides, the MIC80 against Aspergillus fumigatus came out at 4 µg/mL (≈ 6.62 µM); in the assay with Cryptococcus neoformans it was 0.25 µg/mL (≈ 0.414 µM).
As for `CC(C)(C)c1ccc(C(=O)Nc2ccc(N3CCN(CC(O)(Cn4cncn4)c4ccc(F)cc4F)CC3)c(F)c2)cc1` (stereo not drawn), the MIC80 with Candida parapsilosis was 0.0625 µg/mL (≈ 0.105 µM); against Candida tropicalis it was 0.25 µg/mL (≈ 0.422 µM); against Fonsecaea compacta, 0.25 µg/mL (≈ 0.422 µM); against Trichophyton rubrum it was 4 µg/mL (≈ 6.75 µM); in the assay with Candida albicans, 1 µg/mL (≈ 1.69 µM); in the assay on Microsporum, 0.25 µg/mL (≈ 0.422 µM). Further, the MIC80 came to 4 µg/mL (≈ 6.75 µM) in the assay with Aspergillus fumigatus and 0.25 µg/mL (≈ 0.422 µM) against Cryptococcus neoformans.
In the case of `CCCCCc1ccc(C(=O)Nc2ccc(N3CCN(CC(O)(Cn4cncn4)c4ccc(F)cc4F)CC3)c(F)c2)cc1` (stereo not drawn), the MIC80 in the assay on Candida parapsilosis amounted to 0.25 µg/mL (≈ 0.412 µM); with Candida tropicalis it was 4 µg/mL (≈ 6.59 µM); in the assay with Fonsecaea compacta, 1 µg/mL (≈ 1.65 µM); against Trichophyton rubrum, 1 µg/mL (≈ 1.65 µM); with Candida albicans, 0.25 µg/mL (≈ 0.412 µM); with Microsporum, 1 µg/mL (≈ 1.65 µM). For the same molecule, the MIC80 worked out at 4 µg/mL (≈ 6.59 µM) against Aspergillus fumigatus and 0.25 µg/mL (≈ 0.412 µM) in the assay with Cryptococcus neoformans.
For the molecule `O=C(Nc1ccc(N2CCN(CC(O)(Cn3cncn3)c3ccc(F)cc3F)CC2)c(F)c1)c1ccc(OC(F)(F)F)cc1` (stereo not drawn), the MIC80 in the assay with Candida parapsilosis is 0.0625 µg/mL (≈ 0.101 µM); in the assay with Candida tropicalis it was 0.0625 µg/mL (≈ 0.101 µM); in the assay on Fonsecaea compacta it was 0.0625 µg/mL (≈ 0.101 µM); with Trichophyton rubrum, 0.0625 µg/mL (≈ 0.101 µM); against Candida albicans it was 0.0152 µg/mL (≈ 0.0245 µM); in the assay with Microsporum, 0.0625 µg/mL (≈ 0.101 µM). Besides, the figures for the MIC80 with Aspergillus fumigatus and in the assay with Cryptococcus neoformans were 1 µg/mL (≈ 1.61 µM) and 0.25 µg/mL (≈ 0.403 µM), respectively.
For the molecule `O=C(Nc1ccc(N2CCN(CC(O)(Cn3cncn3)c3ccc(F)cc3F)CC2)c(F)c1)c1ccccc1[N+](=O)[O-]` (stereo not drawn), the MIC80 against Candida parapsilosis came out at 0.0625 µg/mL (≈ 0.107 µM); in the assay on Candida tropicalis, 0.0625 µg/mL (≈ 0.107 µM); in the assay with Fonsecaea compacta, 1 µg/mL (≈ 1.72 µM); with Trichophyton rubrum, 0.0152 µg/mL (≈ 0.0261 µM); in the assay on Candida albicans it was 0.0152 µg/mL (≈ 0.0261 µM); with Microsporum, 0.0625 µg/mL (≈ 0.107 µM). The MIC80 against Aspergillus fumigatus and in the assay with Cryptococcus neoformans was 1 µg/mL (≈ 1.72 µM) each time.
Take `O=C(Nc1ccc(N2CCN(CC(O)(Cn3cncn3)c3ccc(F)cc3F)CC2)c(F)c1)c1ccc([N+](=O)[O-])cc1` (stereo not drawn): the MIC80 with Candida parapsilosis was determined as 1 µg/mL (≈ 1.72 µM); in the assay with Candida tropicalis it was 4 µg/mL (≈ 6.88 µM); in the assay on Fonsecaea compacta, 0.0625 µg/mL (≈ 0.107 µM); against Trichophyton rubrum, 0.25 µg/mL (≈ 0.43 µM); against Candida albicans, 0.25 µg/mL (≈ 0.43 µM); in the assay on Microsporum, 0.0625 µg/mL (≈ 0.107 µM). Also, the MIC80 amounted to 4 µg/mL (≈ 6.88 µM) with Aspergillus fumigatus and 0.25 µg/mL (≈ 0.43 µM) in the assay with Cryptococcus neoformans.
Turning to `CCc1ccc(C(=O)Nc2ccc(N3CCN(CC(O)(Cn4cncn4)c4ccc(F)cc4F)CC3)c(F)c2)cc1` (stereo not drawn), the MIC80 with Candida parapsilosis stood at 4 µg/mL (≈ 7.08 µM); in the assay with Candida tropicalis, 0.0625 µg/mL (≈ 0.111 µM); in the assay on Fonsecaea compacta it was 0.0625 µg/mL (≈ 0.111 µM); with Trichophyton rubrum, 0.0625 µg/mL (≈ 0.111 µM); against Candida albicans, 0.25 µg/mL (≈ 0.443 µM); against Microsporum it was 0.25 µg/mL (≈ 0.443 µM). Also, the MIC80 against Aspergillus fumigatus was 1 µg/mL (≈ 1.77 µM); in the assay on Cryptococcus neoformans, 0.0625 µg/mL (≈ 0.111 µM).
